Activity calls are given as the source filed them. The rule behind the calls is not given here.
Test system: Huh-7
Assay: Cytotoxicity against human HuH7 cells assessed as growth inhibition after 72 hrs by SRB assay
Type: functional, cell-based
Settings: Huh-7, 72 h
How it was run: (§1)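 Cells seeded at 2000–3000 per well and grown 24 h at 37C, then treated in triplicate with compounds dissolved in DMSO over a 40–0.3 range for 72 h. Cells were fixed with 10% TCA for 1 h, stained with 0.4% SRB in 1% acetic acid, washed with 1% acetic acid and air-dried. Bound dye was solubilized in 10 mM Tris base and read at 515 nm. % inhibition and IC50 were calculated against DMSO-only controls.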

| Compound | IC50 |
| --- | --- |
| COc1ccc(OC)c(C(=O)/C=C/c2cn(-c3ccccc3)nc2-c2cccnc2)c1 | 1300 nM |

Test system: MCF7
Assay: Cytotoxicity against human MCF7 cells assessed as growth inhibition after 72 hrs by SRB assay
Type: functional, cell-based
Settings: MCF7, 72 h
How it was run: as §1

| Compound | IC50 |
| --- | --- |
| COc1ccc(OC)c(C(=O)/C=C/c2cn(-c3ccccc3)nc2-c2cccnc2)c1 | 1500 nM |

Test system: HCT-116
Assay: Cytotoxicity against human HCT116 cells assessed as growth inhibition after 72 hrs by SRB assay
Type: functional, cell-based
Settings: HCT-116, 72 h
How it was run: as §1

| Compound | IC50 |
| --- | --- |
| COc1ccc(OC)c(C(=O)/C=C/c2cn(-c3ccccc3)nc2-c2cccnc2)c1 | 1000 nM |

Species: Homo sapiens
Assay: Inhibition of tubulin polymerization (unknown origin)
Settings: not given

| Compound | inhibition |
| --- | --- |
| COc1ccc(OC)c(C(=O)/C=C/c2cn(-c3ccccc3)nc2-c2cccnc2)c1 | inactive |

Test system: HepG2
Assay: Cytotoxicity against human HepG2 cells assessed as growth inhibition after 72 hrs by SRB assay
Type: functional, cell-based
Settings: HepG2, 72 h
How it was run: as §1

| Compound | IC50 |
| --- | --- |
| COc1ccc(OC)c(C(=O)/C=C/c2cn(-c3ccccc3)nc2-c2cccnc2)c1 | 3400 nM |

Test system: Mahlavu
Assay: Cytotoxicity against human Mahlavu cells assessed as growth inhibition after 72 hrs by SRB assay
Type: functional, cell-based
Settings: not given
How it was run: as §1

| Compound | IC50 |
| --- | --- |
| COc1ccc(OC)c(C(=O)/C=C/c2cn(-c3ccccc3)nc2-c2cccnc2)c1 | 2000 nM |

Test system: SNU-475
Assay: Cytotoxicity against human SNU475 cells assessed as growth inhibition after 72 hrs by SRB assay
Type: functional, cell-based
Settings: SNU-475, 72 h
How it was run: as §1

| Compound | IC50 |
| --- | --- |
| COc1ccc(OC)c(C(=O)/C=C/c2cn(-c3ccccc3)nc2-c2cccnc2)c1 | 1900 nM |

Test system: MCF-12A
Assay: Cytotoxicity against human MCF12A cells assessed as growth inhibition after 72 hrs by SRB assay
Type: cell-based
Settings: not given
How it was run: as §1

| Compound | IC50 |
| --- | --- |
| COc1ccc(OC)c(C(=O)/C=C/c2cn(-c3ccccc3)nc2-c2cccnc2)c1 | 2400 nM |

Test system: MRC5
Assay: Cytotoxicity against human MRC5 cells assessed as growth inhibition after 72 hrs by SRB assay
Type: cell-based
Settings: Homo sapiens, MRC5, 72 h; read-out: IC50
How it was run: as §1

| Compound | IC50 |
| --- | --- |
| COc1ccc(OC)c(C(=O)/C=C/c2cn(-c3ccccc3)nc2-c2cccnc2)c1 | 2700 nM |

Test system: Huh-7
Assay: Growth inhibition of human HuH7 cells at cytotoxic IC100 measured every 10 mins for first 24 hrs and every 30 mins for remaining 48 hrs by RT-CES analysis
Type: functional, cell-based
Settings: not given

| Compound | growth inhibition (GI) |
| --- | --- |
| COc1ccc(OC)c(C(=O)/C=C/c2cn(-c3ccccc3)nc2-c2cccnc2)c1 | Active |

Test system: HepG2
Assay: Growth inhibition of human HepG2 cells at cytotoxic IC100 measured every 10 mins for first 24 hrs and every 30 mins for remaining 48 hrs by RT-CES analysis
Type: functional, cell-based
Settings: not given

| Compound | growth inhibition (GI) |
| --- | --- |
| COc1ccc(OC)c(C(=O)/C=C/c2cn(-c3ccccc3)nc2-c2cccnc2)c1 | Active |

Test system: Mahlavu
Assay: Growth inhibition of human Mahlavu cells at cytotoxic IC100 measured every 10 mins for first 24 hrs and every 30 mins for remaining 48 hrs by RT-CES analysis
Type: functional, cell-based
Settings: not given

| Compound | growth inhibition (GI) |
| --- | --- |
| COc1ccc(OC)c(C(=O)/C=C/c2cn(-c3ccccc3)nc2-c2cccnc2)c1 | Active |

Test system: SNU-475
Assay: Growth inhibition of human SNU475 cells at cytotoxic IC100 measured every 10 mins for first 24 hrs and every 30 mins for remaining 48 hrs by RT-CES analysis
Type: functional, cell-based
Settings: not given

| Compound | growth inhibition (GI) |
| --- | --- |
| COc1ccc(OC)c(C(=O)/C=C/c2cn(-c3ccccc3)nc2-c2cccnc2)c1 | Active |

Test system: HepG2
Assay: Induction of apoptosis in human HepG2 cells assessed as condensed nuclei at cytotoxic IC100 measured after 48 hrs by DAPI/Annexin-V-Fluos staining based fluorescent microscopic method
Type: functional, cell-based
Settings: not given
How it was run: (§2)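 Cells on coverslips were treated after 24 h in culture and stained 48 h later with Annexin-V-Fluos plus DAPI nuclear stain. Cells were then examined by fluorescence microscopy for Annexin V-positive cells with condensed nuclei.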

| Compound | Activity |
| --- | --- |
| COc1ccc(OC)c(C(=O)/C=C/c2cn(-c3ccccc3)nc2-c2cccnc2)c1 | Active |

Test system: HepG2
Assay: Induction of apoptosis in human HepG2 cells assessed as condensed nuclei at cytotoxic IC100 measured after 72 hrs by light microscopic method
Type: functional, cell-based
Settings: not given

| Compound | Activity |
| --- | --- |
| COc1ccc(OC)c(C(=O)/C=C/c2cn(-c3ccccc3)nc2-c2cccnc2)c1 | Active |

Test system: SNU-475
Assay: Induction of apoptosis in human SNU475 cells assessed as condensed nuclei at cytotoxic IC100 measured after 72 hrs by light microscopic method
Type: functional, cell-based
Settings: not given

| Compound | Activity |
| --- | --- |
| COc1ccc(OC)c(C(=O)/C=C/c2cn(-c3ccccc3)nc2-c2cccnc2)c1 | Active |

Test system: SNU-475
Assay: Induction of apoptosis in human SNU475 cells assessed as condensed nuclei at cytotoxic IC100 measured after 48 hrs by DAPI/Annexin-V-Fluos staining based fluorescent microscopic method
Type: functional, cell-based
Settings: not given
How it was run: as §2

| Compound | Activity |
| --- | --- |
| COc1ccc(OC)c(C(=O)/C=C/c2cn(-c3ccccc3)nc2-c2cccnc2)c1 | Active |

Test system: SNU-475
Assay: Induction of apoptosis in human SNU475 cells assessed as PARP cleavage at cytotoxic IC100 measured after 24 hrs by Western blot method
Type: functional, cell-based
Settings: not given

| Compound | Activity |
| --- | --- |
| COc1ccc(OC)c(C(=O)/C=C/c2cn(-c3ccccc3)nc2-c2cccnc2)c1 | Active |

Test system: HepG2
Assay: Induction of apoptosis in human HepG2 cells assessed as PARP cleavage at cytotoxic IC100 measured after 24 hrs by Western blot method
Type: functional, cell-based
Settings: not given

| Compound | Activity |
| --- | --- |
| COc1ccc(OC)c(C(=O)/C=C/c2cn(-c3ccccc3)nc2-c2cccnc2)c1 | Active |

Test system: HepG2
Assay: Induction of apoptosis in human HepG2 cells assessed as accumulation at G2/M phase at cytotoxic IC100 measured after 48 hrs by propidium iodide staining based flow cytometry
Type: functional, cell-based
Settings: not given
How it was run: (§3)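 After 24, 48 and 72 h, cells were fixed in ice-cold 70% ethanol for 3 h, stained with propidium iodide, and cell-cycle distribution was read on a MUSE Cell Analyzer.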

| Compound | Activity |
| --- | --- |
| COc1ccc(OC)c(C(=O)/C=C/c2cn(-c3ccccc3)nc2-c2cccnc2)c1 | Active |

Test system: HepG2
Assay: Induction of apoptosis in human HepG2 cells assessed as accumulation at subG1 phase at cytotoxic IC100 measured after 72 hrs by propidium iodide staining based flow cytometry
Type: functional, cell-based
Settings: not given
How it was run: as §3

| Compound | Activity |
| --- | --- |
| COc1ccc(OC)c(C(=O)/C=C/c2cn(-c3ccccc3)nc2-c2cccnc2)c1 | Active |

Test system: SNU-475
Assay: Induction of apoptosis in human SNU475 cells assessed as accumulation at G2/M phase at cytotoxic IC100 measured after 48 hrs by propidium iodide staining based flow cytometry
Type: functional, cell-based
Settings: not given
How it was run: as §3

| Compound | Activity |
| --- | --- |
| COc1ccc(OC)c(C(=O)/C=C/c2cn(-c3ccccc3)nc2-c2cccnc2)c1 | Active |

Test system: SNU-475
Assay: Induction of apoptosis in human SNU475 cells assessed as accumulation at subG1 phase at cytotoxic IC100 measured after 72 hrs by propidium iodide staining based flow cytometry
Type: functional, cell-based
Settings: not given
How it was run: as §3

| Compound | Activity |
| --- | --- |
| COc1ccc(OC)c(C(=O)/C=C/c2cn(-c3ccccc3)nc2-c2cccnc2)c1 | Active |

Test system: HepG2
Assay: Induction of apoptosis in human HepG2 cells assessed as decrease in CDK expression level at cytotoxic IC100 measured after 24 hrs by Western blot method
Type: functional
Design: scale not given: the % may be the effect or the level left
Settings: not given

| Compound | Activity |
| --- | --- |
| COc1ccc(OC)c(C(=O)/C=C/c2cn(-c3ccccc3)nc2-c2cccnc2)c1 | 50% |

Test system: SNU-475
Assay: Induction of apoptosis in human SNU475 cells assessed as decrease in CDK expression level at cytotoxic IC100 measured after 24 hrs by Western blot method
Type: functional, cell-based
Settings: not given

| Compound | Activity |
| --- | --- |
| COc1ccc(OC)c(C(=O)/C=C/c2cn(-c3ccccc3)nc2-c2cccnc2)c1 | Active |

Target: G2/mitotic-specific cyclin-B1 (Homo sapiens) (UniProt P14635)
Assay: Inhibition of Cyclin B1 phosphorylation at Ser147 residue in human HepG2 cells at cytotoxic IC100 measured after 24 hrs by Western blot method
Type: cell-based
Settings: not given

Sequence of G2/mitotic-specific cyclin-B1 (Homo sapiens) (P14635 whole entry): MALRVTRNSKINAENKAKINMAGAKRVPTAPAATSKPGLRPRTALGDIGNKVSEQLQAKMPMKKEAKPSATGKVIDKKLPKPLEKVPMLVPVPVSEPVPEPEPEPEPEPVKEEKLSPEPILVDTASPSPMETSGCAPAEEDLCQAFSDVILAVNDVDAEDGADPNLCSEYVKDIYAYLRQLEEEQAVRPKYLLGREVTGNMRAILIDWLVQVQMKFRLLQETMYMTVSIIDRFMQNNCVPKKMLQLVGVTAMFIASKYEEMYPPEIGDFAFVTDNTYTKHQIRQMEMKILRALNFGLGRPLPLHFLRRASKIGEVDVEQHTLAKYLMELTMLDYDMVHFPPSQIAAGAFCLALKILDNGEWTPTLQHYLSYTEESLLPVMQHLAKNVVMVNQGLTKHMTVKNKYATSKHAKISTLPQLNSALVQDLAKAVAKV

| Compound | inhibition |
| --- | --- |
| COc1ccc(OC)c(C(=O)/C=C/c2cn(-c3ccccc3)nc2-c2cccnc2)c1 | 50% |

Test system: HepG2
Assay: Induction of apoptosis in human HepG2 cells assessed as decrease in cyclin B1 protein expression level at cytotoxic IC100 measured after 24 hrs by Western blot method
Type: functional, cell-based
Settings: not given

| Compound | Activity |
| --- | --- |
| COc1ccc(OC)c(C(=O)/C=C/c2cn(-c3ccccc3)nc2-c2cccnc2)c1 | Active |

Test system: HepG2
Assay: Increase in p21 protein expression in human HepG2 cells at cytotoxic IC100 measured after 24 hrs by Western blot method relative to control
Type: functional
Settings: not given

| Compound | fold change (FC) |
| --- | --- |
| COc1ccc(OC)c(C(=O)/C=C/c2cn(-c3ccccc3)nc2-c2cccnc2)c1 | 5 - 6 |

Test system: SNU-475
Assay: Increase in p21 protein expression in human SNU475 cells at cytotoxic IC100 measured after 24 hrs by Western blot method relative to control
Type: functional
Settings: not given

| Compound | fold change (FC) |
| --- | --- |
| COc1ccc(OC)c(C(=O)/C=C/c2cn(-c3ccccc3)nc2-c2cccnc2)c1 | 2 |

Target: T1, Retinoblastoma-associated protein (Homo sapiens) (UniProt P06400)
T1 sequence (whole entry): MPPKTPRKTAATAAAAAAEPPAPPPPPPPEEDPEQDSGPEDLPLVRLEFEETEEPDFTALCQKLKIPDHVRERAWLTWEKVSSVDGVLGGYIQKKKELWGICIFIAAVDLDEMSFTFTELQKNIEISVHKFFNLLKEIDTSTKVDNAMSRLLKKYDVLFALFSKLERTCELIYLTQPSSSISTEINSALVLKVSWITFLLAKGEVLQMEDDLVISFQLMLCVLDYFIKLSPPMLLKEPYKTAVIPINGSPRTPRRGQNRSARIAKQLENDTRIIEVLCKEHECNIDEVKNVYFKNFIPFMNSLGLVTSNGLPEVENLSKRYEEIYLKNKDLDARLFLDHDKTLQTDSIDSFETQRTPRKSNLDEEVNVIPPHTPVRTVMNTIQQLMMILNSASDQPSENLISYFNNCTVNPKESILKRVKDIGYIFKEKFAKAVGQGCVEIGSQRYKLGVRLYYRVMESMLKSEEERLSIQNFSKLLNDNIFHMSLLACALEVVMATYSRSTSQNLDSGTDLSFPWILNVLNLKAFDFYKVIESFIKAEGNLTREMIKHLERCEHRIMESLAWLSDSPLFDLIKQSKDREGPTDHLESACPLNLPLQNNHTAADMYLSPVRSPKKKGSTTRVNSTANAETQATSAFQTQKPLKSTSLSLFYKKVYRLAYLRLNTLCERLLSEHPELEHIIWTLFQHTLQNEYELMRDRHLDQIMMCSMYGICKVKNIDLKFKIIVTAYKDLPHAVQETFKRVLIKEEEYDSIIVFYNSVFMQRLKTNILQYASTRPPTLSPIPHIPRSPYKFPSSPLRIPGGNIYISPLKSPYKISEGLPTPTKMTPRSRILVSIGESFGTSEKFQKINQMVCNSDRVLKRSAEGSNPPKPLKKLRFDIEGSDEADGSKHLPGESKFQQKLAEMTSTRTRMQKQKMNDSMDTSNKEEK
Assay: Inhibition of retinoblastoma phosphorylation in human HepG2 cells at cytotoxic IC100 measured after 24 hrs by Western blot method
Type: cell-based
Settings: not given

| Compound | inhibition |
| --- | --- |
| COc1ccc(OC)c(C(=O)/C=C/c2cn(-c3ccccc3)nc2-c2cccnc2)c1 | Active |

Target: T1, Retinoblastoma-associated protein (Homo sapiens)
Assay: Inhibition of retinoblastoma phosphorylation in human SNU475 cells at cytotoxic IC100 measured after 24 hrs by Western blot method
Type: cell-based
Settings: not given

| Compound | inhibition |
| --- | --- |
| COc1ccc(OC)c(C(=O)/C=C/c2cn(-c3ccccc3)nc2-c2cccnc2)c1 | Active |

— ChEMBL document CHEMBL4004857, “Synthesis and biological evaluation of novel pyrazolic chalcone derivatives as novel hepatocellular carcinoma therapeutics” (Eur J Med Chem, 2017)
